# Screening data (PubChem)
# Shown are actives, neighbours in structure and some others; about 5.6% of the full set was active somewhere.
# MPTP inh = inhibitors of mitochondrial permeability transition pore. isolated mouse mitochondria, Ca2+ swelling absorbance, 30 min. inhibition, % at 10 µM. 360,000 compounds, 1.4% hits. AID 602449;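 active = inhibition of 50% or more, scaled per plate between neutral and stimulator controls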;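 note: 0% = DMSO wells given calcium and 100% = 1 mM EGTA wells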
# CHOP UPR activ = activators of apoptotic arm of unfolded protein response (CHOP) | CHO-CHOP luciferase reporter, UPR activation, luminescence; percent of tunicamycin response over DMSO baseline | activation, % at 10 µM | 330,000 compounds, 0.34% hits;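 active = at 10 µM dose, activation of 40% or more, normalized to positive control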;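 note: 100% = tunicamycin at 10 µg/mL and 0% = DMSO alone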
#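 Assay system: CHO cells with stable CHOP pathway luciferase reporter; Buffer or medium: F12 plus 10% serum; Times: 16-18 h cell attachment, then 6 h compound exposure, 37 °C; Signal: luciferase luminescence; Read-out basis: percent activation relative to tunicamycin control; Control set: tunicamycin high control, DMSO low control.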
# aDG glyco up = increases alpha dystroglycan glycosylation. Pro5-aDG cells, alpha-DG glycosylation AlphaScreen (IIH6); 0% Pro5, 100% B10-LARGE cell signal. activation, % at 10 µM. 360,000 compounds, 0.22% hits. AID 624168;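 active = activation of at least 8% versus controls, or a plate z-score of at least 8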;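 note: Pro5 are CHO cells carrying HIG-tagged alpha-DG that lacks glycosylation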
# CHOP inh = CHOP inhibition in unfolded protein response; CHO-K1 CHOP-promoter luciferase, tunicamycin-induced, 15-18 h; inhibition, % at 10 µM; 220,000 compounds, 3.8% hits;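 active = compounds that reduced the stress-induced luciferase reporter signal by more than about 70% of percent inhibition, limit read from the data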;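 note: 0% = tunicamycin plus vehicle and 100% = wells without tunicamycin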
# GRIN3A LBD mod = modulators (binders) of human NR3A ligand-binding domain; NR3A LBD differential scanning fluorimetry, Tm shift; 0% = protein alone, 100% = glycine-bound protein; Tm shift relative to glycine control, % at 25 µM; 340,000 compounds, 2.5% hits;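 active = melting temperature shift of at least 10% of the positive control shift, at one fixed dose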
# XBP1 UPR activ = adaptive UPR (XBP1) activation; activation, % at 20 µM; 330,000 compounds, 0.33% hits; AID 463104; CHO-XBP1 luciferase reporter, IRE1-XBP1 UPR activation, luminescence; percent of tunicamycin response, DMSO as zero;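 active = versus positive control, 20 µM dose yields 30% or more activation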;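 note: 100% = tunicamycin at 10 µg/mL and 0% = DMSO only wells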
#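 Test system: CHO-XBP1 luciferase reporter cells | Buffer or medium: Serum-containing F12 medium, 10% FBS | Schedule: 6 h compound exposure at 37 °C, 5% CO2 | Detection: Steady-Glo luciferase glow luminescence, 10 min after reagent addition | Read-out basis: Activation, % of tunicamycin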
# An asterisk follows results filed as active; / = no result shown.
SMILES,MPTP inh,CHOP UPR activ,aDG glyco up,CHOP inh,GRIN3A LBD mod,XBP1 UPR activ
Cc1ccc2nc(N3CC(=O)Nc4ccccc43)nc(-c3ccccc3)c2c1,1,/,0,89*,-18,/
CCOC(=O)C1CCN(C(=O)c2ccc3c(c2)C(=O)N(c2ccccc2C)C3=O)CC1,-2,2,0,/,0,1
O=C1C(Cc2ccccc2)S/C(=N/N=C/c2ccco2)N1c1ccccc1 (centres undefined),-2,-3,0,39,3,4
CC1CCCCN1C(=O)COC(=O)C1CCN(S(=O)(=O)c2ccc(Cl)c(C(F)(F)F)c2)CC1 (centres undefined),0,-2,0,/,21*,-1
O=C(NCc1ccccc1)c1cc(C2CCCCN2C(=O)c2ccc(Cl)cc2)on1 (centres undefined),1,/,0,/,/,/
COC(=O)c1cc(=O)n(Cc2ccc(OC)cc2)c(=NCc2ccc(OC)cc2)s1,3,2,0,-27,-3,2
Cc1ccc(-c2ccc(S(=O)(=O)NCc3ccco3)cc2)cc1,0,3,0,75*,1,-1
Cc1occc1C(=O)Nc1nnc(-c2cccs2)s1,2,7,0,81*,-17,5
Cc1ccc(NC(=O)c2ccc(NCc3ccco3)c([N+](=O)[O-])c2)cc1Cl,29,2,0,10,15*,9
Cc1ccc(S(=O)(=O)N(C(=O)c2ccco2)c2cc3sc(=O)oc3c3ccccc23)cc1,0,1,6.6*,3,-4,-7
COc1cc(C(=O)NCCOc2cc(C)cc(C)c2)cc(OC)c1OC,15,-2,0,/,1,-1
Nn1c(SCC(=O)Nc2cccc(Br)c2)nnc1C1CC1,-2,-1,0,/,1,-3
Nc1[nH]n2c(=O)cc(-c3ccccc3)nc2c1N=Nc1ccccc1,4,19,3,-16,16*,1
NC(=O)C1CCN(C(=O)C2CCC(=O)N(C3CCCCCC3)C2)CC1 (centres undefined),0,-1,0,/,-1,-1
COc1ccc(S(=O)(=O)N2CCOC2CNC(=O)C(=O)NCc2ccccc2Cl)cc1 (centres undefined),0,1,0,/,-3,-8
CC1(C)CC(=O)C2=C(C1)N(Cc1ccco1)C(=O)C2(O)C(F)(F)F (centres undefined),-2,-3,0,14,68*,2
C=C1C(=O)OCC2C(C(=O)O)=CC3C(C)C(C)=CC123 (centres undefined),0,/,1,/,/,/
COc1ccc(/C=C2\CCc3ccccc3C2=O)cc1Cn1nc(C)cc1C,0,2,1,70*,5,1
CCC(NC(=S)NCc1ccc(F)cc1)c1ccc(C)cc1 (centres undefined),19,-1,0,/,1,-2
CC(C)(C)c1cc(C(=S)N2CCN(CCO)CC2)cc(C(C)(C)C)c1O,-1,2,0,20,11*,2
CCn1c(=O)c(C(=O)CN2c3ccccc3CC2C)c(N)n(Cc2ccccc2)c1=O (centres undefined),0,-3,0,87*,-2,-3
Cc1cccc(N2CCN(C(=O)C3CCCCC3)CC2)c1C,1,1,0,96*,-1,-1
O=C(Nc1ccc(N2CCN(C(=O)c3ccccc3)CC2)cc1)c1ccc(Br)o1,-3,-2,1,34,-3,-5
O=C(Cc1ccccc1)Nc1ccc(C(=O)NCC2COc3ccccc3O2)cc1 (centres undefined),-34,2,0,31,22*,0
CC(C)c1c(C(=O)N/N=C/c2ccc(OCc3ccccc3)cc2)nnn1-c1nonc1N,1,5,3,/,32*,4
SMILES,MPTP inh,CHOP UPR activ,aDG glyco up,CHOP inh,GRIN3A LBD mod,XBP1 UPR activ
Cc1ccc(CN2CC(C(=O)N3CCN(c4ccccc4Cl)CC3)CC2=O)cc1 (centres undefined),1,-1,0,/,0,0
CNc1nc2ccccc2n1/N=C/c1cccc(OC)c1OC,-1,0,1,10,32*,5
O=C(CN(Cc1ccco1)S(=O)(=O)c1ccccc1)N/N=C/c1ccccc1C(=O)O,0,1,0,-4,-2,-2
CC(C)c1nc(SCC(=O)N2CCCc3ccccc32)c2c(=O)n(C)c(=O)n(C)c2n1,1,7,0,88*,0,-1
CCN(CC)S(=O)(=O)c1ccc(OC)c(NC(=O)c2ccc([N+](=O)[O-])cc2)c1,-1,0,0,15,5,-5
Cc1ccc(C2C(C#N)=C(N)Oc3cc4c(cc32)OCO4)cc1 (centres undefined),-2,-1,0,45,-14,5
CS(=O)(=O)c1cccc(-c2nnc(NC(=O)C3=COCCO3)o2)c1,-3,2,0,/,-1,-4
COc1ccc(OCCCC(=O)Nc2nccs2)cc1,-4,1,0,-5,5,-3
O=C(COC(=O)COc1ccc(Br)cc1)NCCC1=CCCCC1,0,3,0,23,12*,-1
CC1=NN(c2nc(-c3ccc(C)cc3)cs2)C(=O)C1N=Nc1cccc(O)c1 (centres undefined),3,-1,-1,65,12*,3
COC(=O)c1cc2occc2n1CC(=O)Nc1cc(OC)cc(OC)c1,0,-3,0,1,11*,0
O=C(Nc1nnc(Cc2ccc(F)cc2)s1)Nc1ccccc1F,4,2,0,/,2,-5
COc1ccc(N/C=C(\C=C\C#N)S(=O)(=O)c2ccccc2)cc1,3,0,0,/,0,1
N#Cc1nc(Cc2cccc3ccccc23)oc1NCc1ccc(F)cc1,3,0,1,71*,-5,-2
O=C(CC1C(=O)N(c2ccc(Cl)cc2)C(=S)N1CCc1ccncc1)Nc1ccc(F)cc1 (centres undefined),3,0,1,40,29*,-1
COc1ccc(S(=O)(=O)N(C(=O)c2ccco2)c2cc3sc(=O)oc3c3ccccc23)cc1,1,0,7.6*,85*,-2,0
O=C(Nc1cnn(Cc2ccc(Cl)cc2Cl)c1)c1cc(-c2cccs2)on1,1,-1,0,58,-3,2
Cc1cccc(Nc2nnc(SC/C(O)=C(\C#N)c3nc4ccccc4[nH]3)s2)c1,4,0,0,6,10*,2
